Laboratory results taken from ChEMBL document CHEMBL1781968, “δ-Carbolines and their ring-opened analogs: synthesis and evaluation against fungal and bacterial opportunistic pathogens” (Eur J Med Chem, 2011).
Active and inactive are the calls of the source. The rule behind the calls is not given here.

Assays:
[1] = Cytotoxicity against african green monkey Vero cell after 48 hrs by neutral red uptake assay; type: cell-based; details: chlorocebus sabaeus, Vero cells; read-out: TC50
Summary of the method: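 VERO kidney fibroblasts seeded at 25,000 cells/well and incubated 24 h. Compounds added, highest concentration 10 μg/mL, then 48 h further incubation. Viable cells measured by neutral red assay. IC50 taken from growth-inhibition dose curves. Doxorubicin as positive control, DMSO as vehicle control.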

[2] = system: Candida albicans; assay: Antifungal activity against Candida albicans ATCC 90028 by NCCLS method; type: functional, organism-based
Summary of the method: (§1)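 Modified NCCLS microdilution for fungi. Samples in DMSO serially diluted with 0.9% saline, in duplicate, final concentrations from 20 μg/mL down. Inocula matched to 0.5 McFarland (630 nm) and diluted in Sabouraud dextrose broth. Growth, solvent and medium controls included. OD 530 nm read before and after incubation. IC50 from percent growth curve. MIC is no detectable growth. MFC is lowest concentration killing the organism.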

[3] = system: Staphylococcus aureus; assay: Antibacterial activity against Staphylococcus aureus ATCC 29213 by NCCLS method; type: functional, organism-based
Summary of the method: (§2)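 Broth microdilution (modified NCCLS). Samples in DMSO serially diluted in 0.9% saline, tested in duplicate, highest final concentration 20 μg/mL. Inoculum matched to 0.5 McFarland standard by absorbance at 630 nm, then diluted in cation-adjusted Mueller–Hinton broth. Growth, solvent and medium controls on each plate. Absorbance at 530 nm read before and after incubation. IC50 taken from percent growth versus concentration plot; MIC is lowest concentration with no detectable growth; MBC is lowest concentration killing the organism.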

[4] = system: Escherichia coli; assay: Antibacterial activity against Escherichia coli by NCCLS method; type: functional, organism-based
Summary of the method: (§3)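 Modified NCCLS broth microdilution. DMSO-dissolved samples serially diluted in 0.9% saline, tested in duplicate, final concentrations starting at 20 μg/mL. Inoculum set to 0.5 McFarland (absorbance 630 nm) and diluted in cation-adjusted Mueller–Hinton broth. Growth, solvent and medium controls on each plate. Read at 530 nm before and after incubation. IC50 from percent growth versus concentration. MIC is lowest concentration with no detectable growth.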

[5] = system: Aspergillus fumigatus; assay: Antifungal activity against Aspergillus fumigatus ATCC 204305 at 20 ug/ml by NCCLS method; type: functional, organism-based; summary of the method: as §1
[6] = system: Mycobacterium intracellulare; assay: Antibacterial activity against Mycobacterium intracellular ATCC 23068 by alamar blue method; type: functional, organism-based
Summary of the method: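 Modified Alamar blue method (Franzblau). Samples in DMSO serially diluted in 0.9% saline, in duplicate, final concentrations starting at 20 μg/mL. Inoculum adjusted to 0.5 McFarland, then diluted in Middlebrook 7H9 with OADC enrichment plus 5% Alamar blue. Fluorescence read (ex 544/em 590 nm) before and after incubation. IC50 from percent growth versus concentration. MIC is no detectable growth.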

[7] = system: Staphylococcus aureus; assay: Antibacterial activity against methicillin-resistant Staphylococcus aureus ATCC 33591 by NCCLS method; type: functional, organism-based; summary of the method: as §2
[8] = system: Aspergillus fumigatus; assay: Antifungal activity against Aspergillus fumigatus ATCC 204305 by NCCLS method; type: functional, organism-based; summary of the method: as §1
[9] = system: Cryptococcus neoformans; assay: Antifungal activity against Cryptococcus neoformans ATCC 90113 by NCCLS method; type: functional, organism-based; summary of the method: as §1
[10] = system: Escherichia coli; assay: Antibacterial activity against Escherichia coli at 20 ug/ml by NCCLS method; type: functional, organism-based; summary of the method: as §3

Row | SMILES | CC50 at 48 h [1] [µg/mL] | MFC [2] [µg/mL] | IC50 [3] [µg/mL] | MBC [3] [µg/mL] | MIC [3] [µg/mL] | IC50 [4] [µg/mL] | MBC [4] [µg/mL] | MIC [4] [µg/mL] | IC50 [6] [µg/mL] | MBC [6] [µg/mL] | MIC [6] [µg/mL] | IC50 [7] [µg/mL] | MBC [7] [µg/mL] | MIC [7] [µg/mL] | IC50 [8] [µg/mL] | IC50 [9] [µg/mL] | MFC [9] [µg/mL] | MIC [9] [µg/mL] | IC50 [2] [µg/mL] | MIC [2] [µg/mL] | further results
1 | C[n+]1cccc(N(CCCCCC2CCCCC2)c2ccc(F)cc2)c1.[I-] | > 10 | > 20 | 0.7 | 10 | 1.3 | 18 | > 20 | > 20 | 3.2 | 10 | 5 | 3 | 20 | 5 |  |  |  |  |  |  | Activity [5]: inactive
2 | C[n+]1cccc2c1c1ccc(Cl)cc1n2CCCCCC1CCCCC1.[I-] | > 10 | 10 | 0.4 | 5 | 0.6 | 5.9 | > 20 | > 20 | 0.7 | 5 | 1.3 | 1.2 | 2.5 | 2.5 | 16 | 0.3 | 0.6 | 0.6 | 2.9 | 5 | MFC [8]: > 20 µg/mL; MIC [8]: 20 µg/mL
3 | C[n+]1cccc2c1c1cc(C(F)(F)F)ccc1n2CCCCCC1CCCCC1.[I-] | > 10 | 20 | 0.4 | 10 | 0.6 | 7.6 | > 20 | > 20 | 0.8 | 2.5 | 1.3 | 1.2 | 10 | 2.5 | 18 | 0.4 | 1.3 | 0.6 | 5.8 | 10 | MFC [8]: > 20 µg/mL; MIC [8]: > 20 µg/mL
4 | COc1ccc2c(c1)c1c(ccc[n+]1C)n2CCCCCC1CCCCC1.[I-] | > 10 | > 20 | 0.7 | 20 | 1.3 | 12 | > 20 | > 20 | 1.6 | 2.5 | 2.5 | 3.3 | 20 | 5 | 16 | 0.7 | 1.3 | 1.3 | 7.4 | 20 | MFC [8]: > 20 µg/mL; MIC [8]: > 20 µg/mL
5 | C[n+]1cccc(N(CCCCCC2CCCCC2)c2ccc(C#N)cc2)c1.[I-] | > 10 |  | 2.5 | 20 | 5 |  |  |  | 2.8 | 5 | 5 | 6.2 | 20 | 10 |  |  |  |  |  |  | Activity [5]: inactive; Activity [10]: inactive
6 | C[n+]1cccc2c1c1cccc(Cl)c1n2CCCCCC1CCCCC1.[I-] | > 10 | 5 | 0.2 | 10 | 0.3 | 5.7 | > 20 | > 20 | 0.5 | 5 | 0.6 | 1.2 | 5 | 2.5 | 16 | 0.3 | 0.6 | 0.6 | 2.5 | 5 | MFC [8]: 20 µg/mL; MIC [8]: 20 µg/mL
7 | C[n+]1cccc(N(CCCCCC2CCCCC2)c2cccc(C#N)c2)c1.[I-] |  |  | 0.8 | 20 | 1.3 |  |  |  | 2 | 10 | 2.5 | 3.9 | 10 | 10 |  |  |  |  |  |  | Activity [10]: inactive
8 | C[n+]1cccc2c1c1cc(C#N)ccc1n2CCCCCC1CCCCC1.[I-] | > 10 | > 20 | 2.6 | 20 | 5 |  |  |  | 2.1 | 5 | 2.5 | 5.8 | 20 | 10 |  | 2.8 | 5 | 5 | 19 | 20 | Activity [5]: inactive; Activity [10]: inactive
9 | COc1ccc(N(CCCCCC2CCCCC2)c2ccc[n+](C)c2)cc1.[I-] | > 10 |  | 0.3 | 10 | 0.6 | 5.4 | > 20 | > 20 | 1 | 5 | 1.3 | 1.9 | 10 | 5 |  |  |  |  |  |  | Activity [5]: inactive
10 | CSc1ccc2c(c1)c1c(ccc[n+]1C)n2CCCCCC1CCCCC1.[I-] | > 10 | 5 | 0.4 | 5 | 0.6 | 5.6 | > 20 | > 20 | 0.7 | 2.5 | 1.3 | 1.1 | 10 | 2.5 | 13 | 0.3 | 0.6 | 0.6 | 2.1 | 5 | MFC [8]: 20 µg/mL; MIC [8]: 20 µg/mL
11 | COc1cccc(N(CCCCCC2CCCCC2)c2ccc[n+](C)c2)c1.[I-] |  |  | 0.8 | 20 | 1.3 |  |  |  | 3.3 | 10 | 5 | 4.8 | 20 | 10 |  |  |  |  |  |  | Activity [10]: inactive
12 | C[n+]1cccc(N(CCCCCC2CCCCC2)c2ccccc2C#N)c1.[I-] |  |  | 1.3 | 10 | 2.5 |  |  |  | 3.5 | 20 | 5 | 6.4 | 20 | 20 |  |  |  |  |  |  | Activity [10]: inactive
